The list is not random: actives were taken first. Their share in the collection is about 1.8%.
Gli-Sufu antag – Gli-Sufu pathway antagonism. inhibition, % at 5 µM. AID 588413. 340,000 tested, 0.74% active. Sufu-KO-LIGHT fibroblasts, Gli luciferase reporter luminescence;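 active means inhibition above about 55%, limit read from the data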;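 further: 0% = DMSO-treated cells and 100% = wells with medium but no cells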
NR2E3 ag-1 – agonists of human nuclear receptor NR2E3 | Q9Y5X4 | GST-NR2E3/biotin-RetCOR TR-FRET, 1536-well | inhibition of corepressor binding, % at 4.78 µM | 320,000 tested, 0.12% active | AID 2300;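 active means percent inhibition above the cutoff of mean plus 3 SD of all tested compounds, set per screening campaign, cut at about 20% in these data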;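 further: 0% = DMSO wells and 100% = biotin wells as full block of FRET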
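System: GST-tagged NR2E3 plus biotinylated RetCOR corepressor; Buffer or medium: pH 7.5 Tris-based buffer; Probe or stimulus: RetCOR corepressor, biotinylated, 7 nM; Doses: compound at 4.8 µM, single dose; Schedule: 5 h incubation at 4 °C; Technique: time-resolved FRET; Evaluation: percent inhibition of TR-FRET ratio; Replication: one well per compound, singlicate testing.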
Jurkat NFkB inh – lowers PMA/ionomycin-induced NF-kB signal in Jurkat cells | PMA/ionomycin-induced NF-kB luciferase reporter, luminescence | inhibition, % at 4 µM | 330,000 tested, 0.53% active; in the data active means inhibition above about 50%
GalR3 antagonist – blocks the human galanin receptor 3 | HEK293 GalR3-CNG cAMP membrane potential fluorescence; galR3 body fused to GalR1 C-terminus | inhibition, % at 3 µM | AID 651719 | O60755 | 360,000 tested, 0.44% active;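 active means inhibition above the screen-wide average plus 3 SD, cut at about 13% in these data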;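 further: forskolin and galanin both at EC90 stimulate the cells; cAMP rise reported by CNG channel membrane potential dye signal; 0% = forskolin plus galanin with DMSO and 100% = forskolin alone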
Target sequence (O60755 1-299 limits assumed): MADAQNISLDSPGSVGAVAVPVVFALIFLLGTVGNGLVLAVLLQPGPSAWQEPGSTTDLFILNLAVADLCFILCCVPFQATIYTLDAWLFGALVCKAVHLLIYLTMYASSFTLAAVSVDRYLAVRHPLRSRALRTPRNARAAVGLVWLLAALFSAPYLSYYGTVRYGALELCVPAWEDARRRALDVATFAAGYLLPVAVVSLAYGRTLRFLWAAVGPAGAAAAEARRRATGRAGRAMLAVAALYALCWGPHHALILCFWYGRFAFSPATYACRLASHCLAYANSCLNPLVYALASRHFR
697 NFkB inh – lowers PMA/ionomycin-induced NF-kB signal in 697 B cells | inhibition, % at 4 µM | 330,000 tested, 0.33% active | 697 B-cell NF-kB luciferase reporter, 16 h; in the data active means inhibition above about 35%
NR2E3 ag-2 – agonists of human NR2E3 nuclear receptor | 360,000 tested, 0.35% active | CHO-S Gal4-NCOR/VP16-NR2E3 two-hybrid, luciferase | inhibition of corepressor binding, % at 3.98 µM | AID 602229;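 active means inhibition above the mean of all tested compounds plus 3 SD, cut at about 70% in these data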;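 further: 0% = DMSO with NR2E3 transfected cells and 100% = cells lacking NR2E3 construct; higher means lower luciferase signal from less NR2E3 corepressor binding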
GalR3 conf – GalR3 (human) antagonism, confirmation; shares compounds with GalR3 antagonist; HEK293 GalR3 CNG cAMP biosensor, membrane potential fluorescence; galR3 fused to GalR1 carboxy tail; challenged with forskolin and galanin at EC90; inhibition, % at 3 µM; 1,600 tested, 59% active;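 active means inhibition above the primary screen's cutoff, the mean inhibition of all screened compounds plus 3 SD, cut at about 13% in these data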;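 further: 0% = forskolin plus galanin and 100% = forskolin alone with DMSO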
HEK-CNG parental – parental cell agonism counter-screen for GalR3 antagonists | shares compounds with GalR3 antagonist | HEK293-CNG parental cells, cAMP membrane potential fluorescence; normalised: DMSO wells 0%, forskolin wells 100% | activation, % at 3 µM | 1,600 tested, 10% active | AID 652268; in the data active means activation above about 1.3%
The depositor's hits bear a star; . = no result given.

SMILES	Gli-Sufu antag	NR2E3 ag-1	Jurkat NFkB inh	GalR3 antagonist	697 NFkB inh	NR2E3 ag-2	GalR3 conf	HEK-CNG parental
CCCCCn1cc(CCC(=O)Nc2ccc(Oc3cccnc3)cc2)c2ccccc21	.	.	.	-5	.	.	.	.
N#Cc1ccc(S(=O)(=O)N2CCCc3nc(-c4ccc(Br)cc4)ccc32)cc1	.	.	.	-4	.	.	.	.
O=C(CNCc1ccc(F)cc1)Nc1ccccc1[N+](=O)[O-]	-3	0	-3	24*	18	-7	10	0
N#Cc1ccc(S(=O)(=O)N2CCCc3nc(-c4ccc(F)cc4)ccc32)cc1	.	.	.	-5	.	.	.	.
NCCCC[C@H](NC(=O)C1CCNCC1)c1nnc([C@@H](N)Cc2ccc(O)cc2)o1	-1	2	-9	.	-3	-25	-1	0
COc1ccc(-n2c(SCc3ccc([N+](=O)[O-])cc3)nnc2-c2ccccc2)cc1	11	2	2	57*	8	-4	64*	0
CC(C)C(=O)Nc1ccc(C(=O)NNC(=S)NC(=O)c2ccco2)cc1	1	-4	0	-1	21	7	.	.
O=C(Nc1cc(S(=O)(=O)N2CCCCCC2)ccc1OCC(F)(F)F)c1ccc(=O)[nH]c1	2	2	-4	-8	7	-28	.	.
CCCN(CC(=O)Nc1ccccc1C)C(=O)C1CCN(S(=O)(=O)c2cccc(C(F)(F)F)c2)CC1	-8	-5	2	0	-1	12	.	.
NS(=O)(=O)c1ccc(O)c(NC(=O)c2ccc([N+](=O)[O-])cc2)c1	-27	-4	1	20*	8	-28	4	0
O=C1c2ccccc2NC(c2cc(Cl)cc(Cl)c2O)N1CCc1ccccn1 (stereo not drawn)	.	.	.	-8	.	.	.	.
O=C(NCc1ccc(Cl)cc1)C(=O)c1cn(CC(=O)N2CCOCC2)c2ccccc12	-2	-1	4	19*	-2	-3	4	0
CNC(=O)[C@H]1O[C@@H](n2cnc3c(NCc4cccc(I)c4)nc(Cl)nc32)[C@H](O)[C@@H]1O	1	-1	11	51*	19	-6	52*	-1
CCn1c(=O)c(=O)[nH]c2cc(C(=O)NCc3ccc(F)cc3)ccc21	23	-3	2	5	2	-8	.	.
O=C(Nc1ccc(-c2nc3ccccc3o2)cc1)c1ccc(N2C(=O)C3C4C=CC(C4)C3C2=O)cc1 (stereo not drawn)	-10	-9	35	61*	-98	-6	110*	-1
Cc1ccccc1OCCCCn1cnc2ccccc21	42	1	22	77*	-49	68	19*	-1
Nc1cnc(CNc2ccccc2Cl)cn1	8	2	-5	-4	-1	-1	.	.
C#Cc1ccc(NC(=O)C2(C)CCN2C(=O)C2(c3ccccc3)CCCC2)cc1 (stereo not drawn)	.	.	.	-8	.	-19	.	.
Cc1ccc(C)c(N2CCN(C(=O)c3cc4c(C)nc5ccccc5c4o3)CC2)c1	29	-1	-3	2	-24	-42	.	.
COC(=O)c1cc2c(c3c4cc(C)ccc4n(S(=O)(=O)c4ccc(OC)cc4)c13)C(=O)N(Cc1ccccc1OC)C2	.	.	.	-4	.	.	.	.
CN(c1ccccc1C(=O)NCc1ccccc1Cl)S(=O)(=O)c1ccccc1	2	0	-6	-5	-6	-4	.	.
COC(=O)[C@]12CCCCC=C1N(Cc1cccc3ccccc13)C(=O)[C@H](CC(=O)NCc1ccc(OC)c(OC)c1)C2	.	.	.	14*	.	12	76*	0
Cc1cc(C)c2cc(C#N)c(SCC(=O)Nc3cc(C)on3)nc2c1	-10	-4	-14	-9	10	12	.	.
O=C(c1cccs1)N1CCOCC1	-5	1	25	13*	10	-4	7	0
COc1ccc(OC)c(N2CC(O)=C(c3nc4ccccc4s3)C2=N)c1	10	5	3	-5	4	4	.	.
SMILES	Gli-Sufu antag	NR2E3 ag-1	Jurkat NFkB inh	GalR3 antagonist	697 NFkB inh	NR2E3 ag-2	GalR3 conf	HEK-CNG parental
C[C@H](NCCc1ccc(O)cc1)[C@H](O)c1ccc(O)cc1	4	3	8	39*	10	-17	62*	1
CC(C)CC(c1nnnn1C(C)C)N1CCN(c2ccccc2)CC1 (stereo not drawn)	3	2	6	.	18	4	-5	6.9*
COc1ccc(CN(C)C(=O)[C@@H](Cc2ccccc2)NC(=O)[C@H]2O[C@@H](n3ccc(N)nc3=O)[C@H](O)[C@@H]2O)cc1OC	.	.	.	-7	.	.	.	.
COc1ccc(/C=N/NC(=O)C(C)Sc2ccccn2)cc1[N+](=O)[O-] (stereo not drawn)	-6	2	-4	19*	18	-32	3	0
N#CCCN1CCC(N)=NC1=NC#N	.	.	.	-7	.	.	.	.
O=C(COC(=O)c1n[nH]c2ccccc12)Nc1ccc(S(=O)(=O)N2CCCC2)cc1	1	2	17	104*	-32	5	110*	-1
CC1=C(C)C(=O)C(CCCCC#CCCCC#CCO)=C(C)C1=O	-8	0	4	.	-28	-9	.	.
COC(=O)C1=C(C)N(C)C(=NCc2ccccc2C(F)(F)F)NC1c1ccc(Cl)cc1 (stereo not drawn)	.	.	.	-4	.	.	.	.
CCOC(=O)Cn1nnnc1C(C(C)C)N(Cc1cccs1)Cc1cc2cc(C)ccc2[nH]c1=O (stereo not drawn)	14	1	1	37*	2	-1	28*	1
N#Cc1c(N)nc(SCc2ccccn2)c(C#N)c1-c1cccs1	8	-2	15	75*	-25	28	49*	2.5*
COc1ccc(OCCOC(=O)c2[nH]c(C)c(C(C)=O)c2C)cc1	-22	9	8	16*	-31	19	10	-1
CCN(CC(O)c1cccc(O)c1)C(=O)C12CC3CC(CC(C3)C1)C2 (stereo not drawn)	-1	-3	-13	17*	-5	-11	57*	2.0*
CCCCC[C@H](O)/C=C/[C@H]1CCC(=O)[C@@H]1CCCCCCC(=O)N1CCCCC1CO (stereo partly drawn)	8	-1	11	79*	-9	15	97*	0
COn1c(SCc2cccnc2)nc2ccccc2c1=O	5	-1	-1	.	1	-27	3	1
COC(=O)[C@]12C[C@H](CC(=O)N3CCOCC3)C(=O)N(Cc3ccccc3)C1=C[C@H](C(C)C)O[C@@H]2C1CC1	.	.	.	-7	.	.	.	.
O=C(Nc1ccc2c(c1)CCC2)C1CCN(c2c3c(nc4ncnn24)CCC3)CC1	28	0	38	-9	21	3	.	.

Source: PubChem (several laboratories)
